These results are taken from ChEMBL document CHEMBL1649111, “Restoration of susceptibility of intracellular methicillin-resistant Staphylococcus aureus to beta-lactams: comparison of strains, cells, and antibiotics” (Antimicrob Agents Chemother, 2008).

Molecules are shown by their SMILES. In brackets after ≈: the same amount, converted by molar mass.

A word on the MIC: it is the lowest concentration found to suppress growth.

Data set [1] has as its system Staphylococcus aureus. The data set can be described thus: Antimicrobial activity against intracellular hospital acquired methicillin-resistant Staphylococcus aureus ATCC 33591 infected in human keratinocytes assessed as decrease in bacterial growth after 24 hrs at pH 7.4. The class given is functional, organism-based. Conditions: ATCC 33591, 24 h. An outline of the steps:
(§1)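 Primary human skin keratinocytes or Calu-3 bronchial epithelial cells, given an inoculum of 5 × 10⁷ to 1 × 10⁸ bacteria/ml and 2 h for internalization. Post-phagocytosis load 1.5 × 10⁶ to 3.0 × 10⁶ CFU per mg cell protein. Cloxacillin dose range in mg/liter for 24 h, n = 3. Hill-derived Emin, Emax and EC50; static concentration interpolated.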

Data set [2] deals with Staphylococcus aureus. The data set can be described thus: Antimicrobial activity against intracellular hospital acquired methicillin-resistant Staphylococcus aureus ATCC 33591 infected in human Calu3 cells assessed as decrease in bacterial count from original inoculum at high compound concentration after 24 hrs at pH 7.4. The class given is functional, Calu-3. An outline of the steps: as §1

For data set [3], the system named is Staphylococcus aureus. The data set can be described thus: Antimicrobial activity against intracellular beta-lactamase negative methicillin-susceptible Staphylococcus aureus ATCC 25923 infected in human Calu3 cells assessed as decrease in bacterial growth after 24 hrs at pH 7.4. The class given is functional, organism-based. Conditions: ATCC 25923, Calu-3, 24 h. A digest of the protocol: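 Calu-3 bronchial epithelial cells, grown in uncoated flasks, were infected with 5 × 10⁷ to 1 × 10⁸ bacteria/ml for 2 h, giving 1.5 × 10⁶ to 3.0 × 10⁶ CFU/mg protein after phagocytosis. Cells were then exposed 24 h to a range of cloxacillin concentrations (mg/liter). CFU change per mg protein was measured (n = 3). A Hill fit with slope 1 gave Emax and EC50, and the static concentration was interpolated.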

Data set [4] has as its system Staphylococcus aureus. The data set can be described thus: Bacteriostatic activity against intracellular hospital acquired methicillin-resistant Staphylococcus aureus ATCC 33591 infected in human Calu3 cells assessed as decrease in bacterial growth after 24 hrs at pH 7.4. The class given is functional, Calu-3. A digest of the protocol:
as §1

A short description of data set [5]: Chemical stability of the compound assessed as compound remaining after 24 hrs PBS buffer by HPLC analysis at pH 5.5. It counts as physicochemical. Particulars: read-out: Activity. An outline of the steps: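 Drug at 50 mg/liter initial concentration incubated 24 h at 37°C in buffered medium at pH 7.4 or 5.5. Remaining drug measured by HPLC signal disappearance; mobile phase 25 mM phosphate buffer pH 6.7 with acetonitrile (75:25).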

Data set [6] deals with Staphylococcus aureus. The data set can be described thus: Antimicrobial activity against hospital acquired methicillin-resistant Staphylococcus aureus ATCC 33591 infected in human THP-1 cells assessed as decrease in bacterial count from original inoculum at high compound concentration after 24 hrs at pH 7.4. The class given is functional.
Data set [7] deals with Staphylococcus aureus. The data set can be described thus: Antimicrobial activity against beta-lactamase negative methicillin-susceptible Staphylococcus aureus ATCC 25923 infected in human THP-1 cells assessed as decrease in bacterial growth after 24 hrs at pH 7.4. The class given is functional, organism-based. Conditions: ATCC 25923, THP-1, 24 h.
The test system of data set [8] is THP-1. The data set can be described thus: Ratio of intracellular to extracellular drug level in human THP1 cells at 250 mg/L after 24 hrs. The class given is ADME, cell-based. Conditions: thp-1, 24 h. An outline of the steps: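 THP-1 cells incubated 24 h at 250 mg/liter extracellular drug. Cell lysates assayed microbiologically with MSSA ATCC 25923; content expressed per mg total protein. Cellular/extracellular ratio calculated assuming cell volume of 5 μl per mg protein.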

Data set [9] concerns Staphylococcus aureus. The data set can be described thus: Antimicrobial activity against hospital acquired methicillin-resistant Staphylococcus aureus HMC546 by broth microdilution method at pH 7.4. The class given is functional. A digest of the protocol: (§2)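 Minimal inhibitory concentration by broth microdilution at pH 7.4, read in mg/liter. The MRSA genotype was confirmed by mecA PCR, and the SCCmec subgroup was assigned by multiplex PCR.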

Data set [10] deals with Staphylococcus aureus. The data set can be described thus: Antimicrobial activity against hospital acquired methicillin-resistant and vancomycin-intermediate Staphylococcus aureus VRS2 obtained from patient with wound, skin and soft tissue infection by broth microdilution method at pH 7.4. It counts as functional. An outline of the steps: as §2
On the technique in general: In broth dilution the organism is exposed to a series of concentrations in liquid medium.

In data set [11] the test system is Staphylococcus aureus. The data set can be described thus: Antimicrobial activity against beta-lactamase negative methicillin-susceptible Staphylococcus aureus ATCC 25923 by broth microdilution method at pH 5.5. The class given is functional.
For data set [12], the system named is Staphylococcus aureus. The data set can be described thus: Antimicrobial activity against hospital acquired methicillin-resistant Staphylococcus aureus N4120032 obtained from wound infection of patient by broth microdilution method at pH 5.5. The class given is functional.
Data set [13] has as its system Staphylococcus aureus. The data set can be described thus: Antimicrobial activity against hospital acquired methicillin-resistant Staphylococcus aureus N4120210 obtained from urinary tract infection patient by broth microdilution method at pH 5.5. The class given is functional. Conditions: N4120210, Urine.
Data set [14] concerns Staphylococcus aureus. The data set can be described thus: Antimicrobial activity against Panton-valentine leukocidin positive community acquired methicillin-resistant Staphylococcus aureus N4042228 by broth microdilution method at pH 5.5. The class given is functional.
The test system of data set [15] is Staphylococcus aureus. The data set can be described thus: Antimicrobial activity against hospital acquired methicillin-resistant Staphylococcus aureus ATCC 33591 infected in human THP-1 cells assessed as increase in bacterial count from original inoculum at low compound concentration after 24 hrs at pH 5.5. The class given is functional. An outline of the steps: (§3)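 Bacteria phagocytosed by unactivated human THP-1 macrophages, then incubated 24 h with extracellular antibiotic at about 0.01× to 100× the pH 5.5 broth MIC. CFU per mg cell protein counted against the original inoculum, n = 3. A Hill-equation fit (slope factor 1) gave Emin and Emax, extrapolated to infinitely low and high concentration, and EC50. Static concentration was graphically interpolated.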

Data set [16] concerns Staphylococcus aureus. The data set can be described thus: Antimicrobial activity against Panton-valentine leukocidin positive community acquired methicillin-resistant Staphylococcus aureus NRS192 obtained from patient with pneumonia and septic arthritis infected in human THP-1 cells assessed as increase in bacterial count from original inoculum at low compound concentration after 24 hrs at pH 5.5. The class given is functional. A digest of the protocol: as §3

Data set [17] has as its system Staphylococcus aureus. The data set can be described thus: Antimicrobial activity against hospital acquired methicillin-resistant Staphylococcus aureus N4120032 obtained from wound infection opf patient infected in human THP-1 cells assessed as decrease in bacterial count from original inoculum at high compound concentration after 24 hrs at pH 5.5. The class given is functional. A digest of the protocol: as §3

Data set [18] relates to Staphylococcus aureus. The data set can be described thus: Antimicrobial activity against beta-lactamase negative methicillin-susceptible Staphylococcus aureus ATCC 25923 infected in human THP-1 cells assessed as decrease in bacterial growth after 24 hrs at pH 5.5. The class given is functional, organism-based. Conditions: ATCC 25923, THP-1, 24 h. A digest of the protocol: as §3

The subject of data set [19] is Staphylococcus aureus. The data set can be described thus: Antimicrobial activity against constitutive beta-lactamase negative methicillin-resistant Staphylococcus aureus COL NRS100 infected in human THP-1 cells assessed as decrease in bacterial growth after 24 hrs at pH 5.5. Conditions: COL NRS100, THP-1, 24 h. The class given is functional, organism-based. A digest of the protocol:
as §3

Data set [20] relates to Staphylococcus aureus. The data set can be described thus: Antimicrobial activity against Panton-valentine leukocidin positive community acquired methicillin-resistant Staphylococcus aureus N4090440 obtained from wound infection of patient infected in human THP-1 cells assessed as decrease in bacterial growth after 24 hrs at pH 5.5. The class given is functional, organism-based. Conditions: N4090440, THP-1, 24 h. An outline of the steps:
as §3

Data set [21] concerns Staphylococcus aureus. The data set can be described thus: Antimicrobial activity against hospital acquired methicillin-resistant and vancomycin-intermediate Staphylococcus aureus VRS2 obtained from wound, skin and soft tissue infection of patient infected in human THP-1 cells assessed as decrease in bacterial growth after 24 hrs at pH 5.5. The class given is functional, cell-based. Conditions: VRS2, THP-1, 24 h. A digest of the protocol:
(§4)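 Human THP-1 macrophages infected with each S. aureus strain. Cloxacillin added extracellularly at about 0.01× to 100× the broth MIC measured at pH 5.5, with gentamicin 0.5 mg/liter to stop extracellular growth. Incubated 24 h. CFU counted per mg cell protein as change from the post-phagocytosis inoculum, n = 3. Emin, Emax and EC50 from a Hill fit; static concentration by graphical interpolation.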

In data set [22] the test system is Staphylococcus aureus. The data set can be described thus: Bacteriostatic activity against hospital acquired methicillin-resistant Staphylococcus aureus N4120032 infected in human THP-1 cells assessed as decrease in bacterial growth after 24 hrs at pH 5.5. It counts as functional. A digest of the protocol:
as §4

Data set [23] has as its system Staphylococcus aureus. The data set can be described thus: Bacteriostatic activity against hospital acquired methicillin-resistant Staphylococcus aureus HMC546 infected in human THP-1 cells assessed as decrease in bacterial growth after 24 hrs at pH 5.5. The class given is functional. An outline of the steps:
as §4

For `Cc1onc(-c2ccccc2Cl)c1C(=O)N[C@@H]1C(=O)N2[C@@H]1SC(C)(C)[C@@H]2C(=O)O` [CLOXACILLIN], the EC50 turned out to be 0.39 µg/mL (≈ 0.895 µM) in data set [1]; 0.52 µg/mL (≈ 1.19 µM) in data set [3]; 0.27 µg/mL (≈ 0.619 µM) in data set [7]; 4.44 ×MIC in data set [18]; 2.74 ×MIC in data set [19]; 3.14 ×MIC in data set [20]. Further, the EC50 in [21] was 3.63 ×MIC. Also, the log10cfu in data set [2] turned out to be 0.93; in data set [6], 0.55; in data set [15] it was 2.27; in data set [16], 1.84; in data set [17], 0.74. For the same molecule, the Activity in data set [4] is 1 mg/L; in [22], 33.1 ×MIC; in [23], 11.7 ×MIC. Also, the remaining at 24 h in [5] was determined as 93.3%. Besides, in data set [8], the Ratio came to 0.28. Besides, the MIC in data set [9] is 16 µg/mL (≈ 36.7 µM); in data set [10] it was 32 µg/mL (≈ 73.4 µM); in data set [11], 0.06 µg/mL (≈ 0.138 µM); in data set [12], 0.06 µg/mL (≈ 0.138 µM); in data set [13], 0.06 µg/mL (≈ 0.138 µM); in [14], 0.03 µg/mL (≈ 0.0688 µM).
